Laboratory results: ChEMBL document CHEMBL3868602, “Novel synthetic chalcones induce apoptosis in the A549 non-small cell lung cancer cells harboring a KRAS mutation” (Bioorg Med Chem Lett, 2016)
pEC50: −log10 of the molar value. The source made the active and inactive calls. The rule behind the calls is not given here.

How the values were obtained:
[1] = test system: A549; assay: Cytotoxicity against human A549 cells harboring KRAS mutant assessed as increase in apoptotic cells at 1 uM after 72 hrs by crystal violet staining based assay; type: functional, cell-based
Summary of the method: (§1)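 Cells exposed 72 h to compound or DMSO vehicle, either at 1 and 10 μM or over 0.033–10 μM dose series. Surviving cells then stained with crystal violet and absorbance read at 562 nm. Effect expressed as % dead/apoptotic cells relative to DMSO, average of triplicates; dose curves n=6, run twice, mean ± SD, giving EC50.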

[2] = test system: A549; assay: (§2) Cytotoxicity against human A549 cells harboring KRAS mutant assessed as increase in apoptotic cells after 72 hrs by crystal violet staining based assay; type: functional, cell-based; summary of the method: as §1
[3] = as §2; type: functional, cell-based; conditions: A549, 72 h; summary of the method: as §1
[4] = Cytotoxicity against human A549 cells harboring KRAS mutant assessed as apoptotic cells at 10 uM after 72 hrs by crystal violet staining based assay; type: functional; summary of the method: as §1
[5] = Cytotoxicity against NHBE cells assessed as decrease in cell viability at 0.01 to 10 uM after 72 hrs by crystal violet staining based assay; type: toxicity; conditions: human; summary of the method: as §1
[6] = test system: A549; assay: Induction of apoptosis in human A549 cells harboring KRAS mutant assessed as blockage of G2/M transition phase at 1 uM after 24 hrs by propidium iodide staining based flow cytometry; type: functional, cell-based
Summary of the method: (§3)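 Serum-starved 24 h to block in G1/G0, then returned to FBS-containing medium with test agent at 1 μM for a further 24 h. 0.5 × 10^6 treated cells stained with propidium iodide and analysed by flow cytometry, gating G1, S, G2/M plus apoptotic and necrotic populations. n=4–5 repeats.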

[7] = molecular target: T1, Retinoblastoma-associated protein (Homo sapiens) (UniProt P06400); assay: Inhibition of phosphorylated retinoblastoma protein level in human A549 cells harboring KRAS mutant at 1 uM after 8 to 48 hrs by Western blot analysis; type: cell-based
T1 sequence (whole entry): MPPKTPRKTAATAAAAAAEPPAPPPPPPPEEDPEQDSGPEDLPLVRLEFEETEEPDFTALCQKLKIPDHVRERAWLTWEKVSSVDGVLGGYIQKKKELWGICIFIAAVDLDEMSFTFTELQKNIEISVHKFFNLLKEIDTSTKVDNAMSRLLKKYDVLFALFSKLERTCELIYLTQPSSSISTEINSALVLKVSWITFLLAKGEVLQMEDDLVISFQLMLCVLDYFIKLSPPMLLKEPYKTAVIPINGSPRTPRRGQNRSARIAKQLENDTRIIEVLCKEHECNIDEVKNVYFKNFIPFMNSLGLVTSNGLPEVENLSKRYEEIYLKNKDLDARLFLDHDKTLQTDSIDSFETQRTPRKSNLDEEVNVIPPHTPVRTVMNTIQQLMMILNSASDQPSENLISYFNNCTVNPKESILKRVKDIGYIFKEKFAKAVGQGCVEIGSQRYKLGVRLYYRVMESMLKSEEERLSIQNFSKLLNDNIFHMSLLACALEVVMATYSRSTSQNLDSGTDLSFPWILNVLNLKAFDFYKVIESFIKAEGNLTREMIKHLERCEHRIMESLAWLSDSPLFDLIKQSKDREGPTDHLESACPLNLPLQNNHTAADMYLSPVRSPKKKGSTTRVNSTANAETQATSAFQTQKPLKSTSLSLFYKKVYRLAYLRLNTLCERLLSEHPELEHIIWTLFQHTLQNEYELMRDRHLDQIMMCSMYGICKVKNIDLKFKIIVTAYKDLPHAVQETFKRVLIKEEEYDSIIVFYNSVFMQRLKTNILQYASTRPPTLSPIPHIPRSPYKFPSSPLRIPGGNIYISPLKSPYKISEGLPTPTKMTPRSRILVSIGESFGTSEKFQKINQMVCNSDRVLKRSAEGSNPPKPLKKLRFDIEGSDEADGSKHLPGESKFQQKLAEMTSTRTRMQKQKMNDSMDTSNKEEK
Summary of the method: (§4)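 A549 cells given serum-containing medium with DMSO or 1 μM compound for 8, 24 or 48 h. Lysates immunoblotted for cyclin A2, cyclin B1, phospho-Rb, total Rb and phospho-STMN1. Two independent experiments.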

[8] = Cytotoxicity against human A549 cells harboring KRAS mutant assessed as cell death at 1 uM after 72 hrs by crystal violet staining based assay; type: functional
Summary of the method: (§5)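 Cells treated with compound or DMSO vehicle for 72 h at 0.033–10 uM, then stained with crystal violet; absorbance at 562 nm taken as live cell number. Cell death read at 1 uM relative to DMSO controls. n=6, performed twice; mean ± SD.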

[9] = Cytotoxicity against human HPAC CRL2119 cells assessed as cell death at 1 uM after 72 hrs by crystal violet staining based assay; type: functional; summary of the method: as §5
[10] = test system: A549; assay: Suppression of cyclin A2 level in human A549 cells harboring KRAS mutant at 1 uM after 8 to 48 hrs by Western blot analysis; type: functional, cell-based; summary of the method: as §4
[11] = molecular target: T2, Stathmin (Homo sapiens) (UniProt P16949); assay: Increase in STMN1 phosphorylation in human A549 cells harboring KRAS mutant at 1 uM after 8 hrs by Western blot analysis; type: cell-based; summary of the method: as §4
T2 sequence (whole entry): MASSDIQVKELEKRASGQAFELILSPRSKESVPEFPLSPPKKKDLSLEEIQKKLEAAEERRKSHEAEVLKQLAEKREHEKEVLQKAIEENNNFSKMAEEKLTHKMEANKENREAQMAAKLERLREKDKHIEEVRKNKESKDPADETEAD

[12] = Cytotoxicity against human PC3 cells assessed as cell death at 1 uM after 72 hrs by crystal violet staining based assay; type: functional, PC-3; summary of the method: as §5
[13] = Cytotoxicity against mouse Panc02 cells assessed as cell death at 1 uM after 72 hrs by crystal violet staining based assay; type: functional; summary of the method: as §5
[14] = Therapeutic index, ratio of EC50 for NHBE cells to EC50 for human A549 cells harboring KRAS mutant; type: cell-based; conditions: NHBE cells versus A549 cells harboring KRAS mutant, read-out: Ratio EC50
Summary of the method: (§6)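 Ratio computed from EC50 values obtained by 72 h crystal violet survival assays (absorbance 562 nm) in each cell line, divided by the A549 EC50.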

[15] = Effect on cell cycle in NHBE cells at 1 uM after 24 hrs by propidium iodide staining based flow cytometry; conditions: human; summary of the method: as §3
[16] = test system: A549; assay: Ratio of EC50 for mouse Panc02 cells to EC50 for human A549 cells harboring KRAS mutant; type: functional; summary of the method: as §6
[17] = test system: HPAC; assay: Induction of apoptosis in human HPAC CRL2119 cells after 72 hrs by crystal violet staining based assay; type: functional, cell-based; summary of the method: as §1
[18] = test system: PC-3; assay: Induction of apoptosis in human PC3 cells after 72 hrs by crystal violet staining based assay; type: functional, cell-based; summary of the method: as §1
[19] = test system: A549; assay: Ratio of EC50 for human HPAC CRL2119 cells to EC50 for human A549 cells harboring KRAS mutant; type: functional; summary of the method: as §6
[20] = test system: Panc02; assay: Induction of apoptosis in mouse Panc02 cells after 72 hrs by crystal violet staining based assay; type: functional, cell-based; summary of the method: as §1
[21] = test system: A549; assay: Ratio of EC50 for human PC3 cells to EC50 for human A549 cells harboring KRAS mutant; type: functional; summary of the method: as §6
[22] = Cell cycle arrest in human PC3 cells assessed as inhibition of S phase at 1 uM after 24 hrs by propidium iodide staining based flow cytometry; type: functional; conditions: PC-3; summary of the method: as §3
[23] = Cell cycle arrest in human PC3 cells assessed as blockage of G1 phase at 1 uM after 24 hrs by propidium iodide staining based flow cytometry; type: functional; conditions: PC-3; summary of the method: as §3

SMILES: Cn1ccc2cc(/C=C3\CCc4ccccc4C3=O)ccc21
- Activity [1]: Active
- Activity [2]: Dose-dependent effect
- pEC50 [3]: 6.33

SMILES: CCn1ccc2cc(/C=C3\CCc4ccc(OC)cc4C3=O)ccc21
- Activity [1]: Active
- Activity [2]: Dose-dependent effect
- pEC50 [3]: 5.52

SMILES: COc1ccc2c(c1)C(=O)/C(=C/c1ccc3ccn(C)c3c1)CC2
- Activity [1]: Active
- Activity [2]: Dose-dependent effect
- pEC50 [3]: 5.24

SMILES: O=C1/C(=C/c2ccc3c(ccn3Cc3ccccc3)c2)CCc2ccc(F)cc21
- Activity [2]: Dose-dependent effect

SMILES: COc1ccc2c(c1)C(=O)/C(=C/c1ccc3c(ccn3C)c1)CC2
- Activity [1]: Active
- Activity [2]: Dose-dependent effect
- pEC50 [3]: 5.52

SMILES: Cn1ccc2cc(/C=C3\CCc4ccc(Br)cc4C3=O)ccc21
- Activity [2]: Dose-dependent effect
- Activity [4]: 21%

SMILES: COc1ccc2c(c1)C(=O)/C(=C/c1ccc3[nH]ccc3c1)CC2
- Activity [5]: Non-Toxic
- Activity [6]: Active
- inhibition [7]: Active
- Activity [1]: Active
- Activity [8]: 80%
- Activity [9]: <40%
- Activity [10]: Active
- Activity [11]: Active
- Activity [12]: <40%
- Activity [13]: <40%
- Activity [2]: Dose-dependent effect
- pEC50 [3]: 6.26
- selectivity ratio [14]: > 18
- Activity [15]: Non-Toxic

SMILES: CCn1ccc2cc(/C=C3\CCc4ccc(F)cc4C3=O)ccc21
- Ratio EC50 [16]: >4
- Activity [17]: Dose-dependent effect
- pEC50 [17]: 6.51
- Activity [1]: Active
- Activity [18]: Dose-dependent effect
- pEC50 ([18]; PC-3, 72 h): 6.35
- Ratio EC50 [19]: 2.8
- Activity [2]: Dose-dependent effect
- pEC50 [3]: 6.96
- Activity [20]: Dose-dependent effect
- pEC50 ([20]; Panc02, 72 h): 6.23
- Ratio EC50 [21]: >4

SMILES: Cn1ccc2cc(/C=C3\CCc4ccc(F)cc4C3=O)ccc21
- Activity [1]: Active
- Activity [2]: Dose-dependent effect
- pEC50 [3]: 6.70

SMILES: COc1cc2c(cc1OC)C(=O)/C(=C/c1ccc3c(ccn3C)c1)CC2
- Activity [2]: Dose-dependent effect

SMILES: O=C1/C(=C/c2ccc3[nH]ccc3c2)CCc2ccc(Br)cc21
- Activity [2]: Dose-dependent effect
- Activity [4]: 16%

SMILES: COc1cc(/C=C2\CCc3ccc(F)cc3C2=O)cc(OC)c1OC
- inhibition [22]: Active
- Activity [23]: Active

SMILES: O=C1/C(=C/c2ccc3[nH]ccc3c2)CCc2ccccc21
- Activity [1]: Active
- Activity [2]: Dose-dependent effect
- pEC50 [3]: 5.95

SMILES: CCn1ccc2cc(/C=C3\CCc4cc(OC)c(OC)cc4C3=O)ccc21
- Activity [2]: Dose-dependent effect
- Activity [4]: 19%

SMILES: CC(C)(C)OC(=O)n1ccc2cc(/C=C3\CCc4ccccc4C3=O)ccc21
- Activity [2]: Dose-dependent effect

SMILES: CCn1ccc2cc(/C=C3\CCc4ccccc4C3=O)ccc21
- Activity [1]: Active
- Activity [2]: Dose-dependent effect
- pEC50 [3]: 6.34

SMILES: O=C1/C(=C/c2ccc3[nH]ccc3c2)CCc2ccc(F)cc21
- Activity [1]: Active
- Activity [2]: Dose-dependent effect
- pEC50 [3]: 6.57

SMILES: CC(C)(C)OC(=O)n1ccc2cc(/C=C3\CCc4ccc(F)cc4C3=O)ccc21
- Activity [2]: Dose-dependent effect

SMILES: Cn1ccc2ccc(/C=C3\CCc4ccccc4C3=O)cc21
- Activity [1]: Active
- Activity [2]: Dose-dependent effect
- pEC50 [3]: 6.33

SMILES: CC(=O)n1ccc2cc(/C=C3\CCc4ccc(F)cc4C3=O)ccc21
- Activity [2]: Dose-dependent effect
- Activity [4]: 28%

SMILES: COc1cc2c(cc1OC)C(=O)/C(=C/c1ccc3ccn(C)c3c1)CC2
- Activity [1]: Active
- Activity [2]: Dose-dependent effect
- pEC50 [3]: 5.00

SMILES: Cn1ccc2ccc(/C=C3\CCc4ccc(Br)cc4C3=O)cc21
- Activity [2]: Dose-dependent effect
- Activity [4]: 26%

SMILES: CCn1ccc2cc(/C=C3\CCc4ccc(Br)cc4C3=O)ccc21
- Activity [2]: Dose-dependent effect
